TDP2 absorb: TDP2 (human) inhibition, absorbance primary screen; O95551; recombinant TDP2, T5PNP hydrolysis, p-nitrophenol absorbance 415 nm; inhibition, % at 12.8 µM; hit rate 0.34% among 370,000;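 active means inhibition above the mean of all tested compounds plus 3 SD, set per campaign, cut at about 25% in these data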
Target sequence (O95551 whole entry, looked up): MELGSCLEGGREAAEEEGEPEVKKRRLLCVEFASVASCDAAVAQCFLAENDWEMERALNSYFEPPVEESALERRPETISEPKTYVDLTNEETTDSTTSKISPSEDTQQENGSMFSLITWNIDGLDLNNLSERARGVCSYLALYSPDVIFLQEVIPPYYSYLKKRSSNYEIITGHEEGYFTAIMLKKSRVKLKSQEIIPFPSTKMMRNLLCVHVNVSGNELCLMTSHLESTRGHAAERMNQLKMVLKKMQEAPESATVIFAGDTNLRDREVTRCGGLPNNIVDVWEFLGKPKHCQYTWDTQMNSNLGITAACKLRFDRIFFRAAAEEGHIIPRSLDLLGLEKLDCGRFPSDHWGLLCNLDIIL
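System: recombinant human TDP2 / Amount: 120 nM TDP2 per well / Also added: 5 mM T5PNP chromogenic substrate / Doses: 12.8 µM single point, 1% DMSO / Incubation: 2 h at 37 °C / Detection: p-Nitrophenol epi absorbance / Evaluation: % inhibition relative to enzyme-containing and enzyme-free wells / Repeats: singlicate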
PAD4 inh: PAD4 (human) enzyme inhibition; hit rate 0.41% among 330,000; inhibition, % at 6.36 µM; recombinant PAD4, RCA probe fluorescence polarization; Q9UM07;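 active means percent inhibition above a cutoff equal to the mean of all tested compounds plus 3 SD, cut at about 15% in these data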
Fh CTSL1 inh: blocks F. hepatica cathepsin L1 in PFM18AAP counter-screen | recombinant F. hepatica cathepsin L1, Z-Leu-Arg-MCA fluorescence | inhibition, % at 5.96 µM | hit rate 0.49% among 300,000 | AID 1906;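 active means inhibition above the mean of all tested compounds plus 3 SD, set per screening campaign, cut at about 17% in these data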
GSTO1 inh: GSTO1 inhibition, counter-screen for RBBP9 inhibitors; AID 1974; recombinant GSTO1, activity-based probe fluorescence polarization; hit rate 1.1% among 300,000; inhibition, % at 5.96 µM; P78417;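 active means inhibition above the campaign mean inhibition plus 3 SD, cut at about 35% in these data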
Target sequence (P78417 whole entry, looked up): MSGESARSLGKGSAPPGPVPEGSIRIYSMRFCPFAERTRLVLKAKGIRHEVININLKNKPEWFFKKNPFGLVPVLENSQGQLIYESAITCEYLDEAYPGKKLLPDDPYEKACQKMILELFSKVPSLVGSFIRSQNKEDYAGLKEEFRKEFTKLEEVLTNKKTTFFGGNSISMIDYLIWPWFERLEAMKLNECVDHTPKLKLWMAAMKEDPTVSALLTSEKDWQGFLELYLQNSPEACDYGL
Large screens that a line does not name were inactive; ! = repeats disagree. Compounds with a hit are over-represented: about 1.4% of the library has one in this group of screens.

CC(=O)N1CCc2cc(S(=O)(=O)NCCC(=O)N(C)Cc3ccccc3F)ccc21	none (no result: PAD4 inh, Fh CTSL1 inh, GSTO1 inh)
COc1cccc(/C=C/c2[nH]c(=O)[nH]c(=O)c2[N+](=O)[O-])c1O	GSTO1 inh 36
CC(C)CN1C(=O)N2Cc3ccccc3C2CS1(=O)=O (stereo unspecified)	none (no result: PAD4 inh, Fh CTSL1 inh, GSTO1 inh)
Oc1ccccc1C=Nn1c(-c2ccccc2F)n[nH]c1=S	none (no result: PAD4 inh, Fh CTSL1 inh, GSTO1 inh)
CC(C)(C)OC(=O)N1CC=C2C(C#N)=C(N)C(C#N)(C#N)[C@H](c3cccnc3)[C@H]2C1	none
Cc1ccc2c(c1)-c1ccccc1S(=O)(=O)N2	none
O=C1c2cccnc2-c2ncccc21	none
CC(C)C[C@H](NC(=O)C1CC(=O)N(c2ccc3c(c2)OCO3)C1)C(=O)NCc1ccco1 (stereo partly specified)	Fh CTSL1 inh 27
Nc1ccc2c(c1)-c1ccccc1S(=O)(=O)N2	GSTO1 inh 37
COc1ccccc1COC(=O)c1cccc(S(=O)(=O)N(C)Cc2ccccc2)c1	none (no result: PAD4 inh, Fh CTSL1 inh, GSTO1 inh)
COc1ccc(C(=O)/C=C/c2ccccc2)c(O)c1	Fh CTSL1 inh 22
CCOc1ccc(N(CC(=O)NC2CCC(C)CC2)S(=O)(=O)c2c(C)noc2C)cc1 (stereo unspecified)	none
O=C(CNC(=O)c1ccccc1)OCC(=O)N1N=C(c2ccc(Cl)cc2)CC1c1ccco1 (stereo unspecified)	Fh CTSL1 inh 20
O=C(CSc1nnc(-c2cccs2)o1)Nc1cccc2ccccc12	none (no result: PAD4 inh, Fh CTSL1 inh, GSTO1 inh)
Cn1cnnc1SCc1ccc(-c2ccc(Br)cc2)o1	Fh CTSL1 inh 59.5
C/C(=C\C=C\c1ccccc1)C(=O)c1c(C)cc(C)[nH]c1=O	Fh CTSL1 inh 22
FC(F)(F)c1ccc2nc(CNc3nc(N4CCOCC4)nc4c3ncn4-c3ccsc3)[nH]c2c1	none (no result: PAD4 inh, Fh CTSL1 inh, GSTO1 inh)
O=C(COC(=O)c1ccc[nH]c1=O)NCCc1ccc(Cl)cc1Cl	Fh CTSL1 inh 18
CC(=O)N1CCc2[nH]c3ccccc3c2C1	none
COc1ccc(NC(=O)CCl)cn1	Fh CTSL1 inh 17, GSTO1 inh 56 (no result: TDP2 absorb)
CCc1ccc(N2C(=O)CC(NNc3nc4ccccc4s3)C2=O)cc1 (stereo unspecified)	GSTO1 inh 38
Cc1ccc(-c2cnn(-c3ccccc3)c2N)cc1	none
CCOC(=O)CC[C@H]1CC[C@]2(CCCN(Cc3ccccc3)C2)O1	none (no result: PAD4 inh, Fh CTSL1 inh, GSTO1 inh)
Oc1ccc(O)c(Cc2nc3ccccc3[nH]2)c1	GSTO1 inh 70
CCOC(=O)Cn1cc(CN2C(C(=O)OC)CN(CCO)CCS2(=O)=O)nn1 (stereo unspecified)	none (no result: PAD4 inh, Fh CTSL1 inh, GSTO1 inh)
N#Cc1ccc(CSc2nc3sc4c(c3c(=O)n2-c2ccc(Br)cc2)CCCC4)cc1	none (no result: PAD4 inh, Fh CTSL1 inh, GSTO1 inh)
COc1ccc(NC(=O)C(c2ccc(C#N)cc2)n2c(=O)c(-c3ccco3)nc3ccccc32)cc1 (stereo unspecified)	none (no result: PAD4 inh, Fh CTSL1 inh, GSTO1 inh)
Cc1ccc2nc(NCCNC(=O)c3ccccc3)c(C#N)cc2c1	Fh CTSL1 inh 38
O=[N+]([O-])c1ccc(Sc2nc3ccccc3o2)c([N+](=O)[O-])c1	PAD4 inh 48.8
O=C(NC1CCCC1)C(c1ccc(F)cc1)N(Cc1ccc(Cl)cc1)C(=O)CCl (stereo unspecified)	Fh CTSL1 inh 41
CCC(=O)N1CCc2cc(Br)c(S(=O)(=O)N3CCC(C(=O)NC(C)(C)C)CC3)cc21	none (no result: PAD4 inh, Fh CTSL1 inh, GSTO1 inh)
CS(=O)(=O)c1ccc(C(=O)OCC#CCSc2nnc(-c3cccc4ccccc34)o2)cc1	none (no result: PAD4 inh, Fh CTSL1 inh, GSTO1 inh)
COc1ccc(-c2cc(NC(=O)Cc3c[nH]c4ccccc34)ccc2Nc2cccnc2)c(OC)c1	none (no result: PAD4 inh, Fh CTSL1 inh, GSTO1 inh)
COc1ccc(-n2c(=O)c3c4c(sc3n3c(=S)[nH]nc23)CCC4)cc1	Fh CTSL1 inh 16.8
O=C(CSCc1ccc(F)cc1)N1CCN(c2ccccc2)CC1	none
CCOc1ccc(Nc2nc(N)nc(CCl)n2)cc1	GSTO1 inh 82
CC1(C)COC2(OC1)C(=O)Nc1ccccc12	none
O=C(O)/C=C/S(=O)(=O)c1ccc2ccccc2c1	Fh CTSL1 inh 54
Cc1ccc(/C=N/NC(=S)N2CCOCC2)cc1	Fh CTSL1 inh 28
COC(=O)[C@H](CC(C)C)N1Cc2nnn(Cc3ccccc3)c2-c2cc(F)ccc2S1(=O)=O	none (no result: PAD4 inh, Fh CTSL1 inh, GSTO1 inh)
COc1ccc(OC)c(CN2C(=O)CCCCC2(C)c2nnnn2C2CCCC2)c1 (stereo unspecified)	none (no result: PAD4 inh, Fh CTSL1 inh, GSTO1 inh)
CN=c1sc2c(n1C)C(=O)c1ccccc1C2=O	TDP2 absorb 35 (no result: PAD4 inh, Fh CTSL1 inh, GSTO1 inh)
Cc1nn(-c2ccccc2)c(Cl)c1C1C(C#N)=C(N)Oc2n[nH]c(C)c21 (stereo unspecified)	none
O=C1C(Cl)=C(N2CCCCC2)C(=O)N1c1ccccc1Cl	none
O=C(CSc1ccccc1)N1CCN(c2ccc(F)cc2)CC1	Fh CTSL1 inh 17
COC(=O)CCC(=O)OC1(C)C(=O)C=C2C=C(C3CC3)N(CCN3CCOCC3)C=C2C1=O (stereo unspecified)	none
CC1CCCC(C)N1/N=C/c1ccc(O)c(O)c1 (stereo unspecified)	GSTO1 inh 36
O=C(COc1ccccc1)NCC1(N2CCCCC2)CCCCC1	Fh CTSL1 inh 28
O=C(O)c1cc(N/N=C/C(Cl)=C/c2ccccc2)ccc1Cl	GSTO1 inh 40.1
COc1cccc(C2C(C#N)=C(N)OC(C(C)(C)C)=C2C#N)c1 (stereo unspecified)	none
Cc1ccnc(N/C=C(/NC(=O)c2ccccc2)C(=O)N/N=C\c2ccc(Cl)cc2)n1	Fh CTSL1 inh 17
OC[C@@H]1CN(Cc2ccc3c(c2)OCO3)C[C@H](n2cnc3c(NC4CC4)ncnc32)O1	none (no result: PAD4 inh, Fh CTSL1 inh, GSTO1 inh)
Oc1oc(-c2ccccc2)nc1C=NCc1ccncc1	Fh CTSL1 inh 36.2
CCCN(Cc1cc2cc(C)ccc2[nH]c1=O)C(=O)c1cccc([N+](=O)[O-])c1	Fh CTSL1 inh 19
C/C(CC(=O)Nc1ccc(Cl)cc1Cl)=N\NC(=O)C(=O)N1CCCC1	none
COC(=O)CN(C)C(=O)c1ccc(OC)c(OC2CCN(C(C)C)CC2)c1	Fh CTSL1 inh 52
NC(=O)[C@@H]1CCCN1C(=O)[C@@H](Cc1cnc[nH]1)NC(=O)[C@@H]1CCC(=O)N1	none (no result: Fh CTSL1 inh, GSTO1 inh)
O=C1C2C3C=CC(C3)C2C(=O)N1CNc1ccc(O)cc1 (stereo unspecified)	PAD4 inh 33, Fh CTSL1 inh 71, GSTO1 inh 93 (no result: TDP2 absorb)
CC(C)[C@H](NC(=O)N1CCOCC1)C(=O)N1CCC[C@H]1C(=O)NCc1ccccc1	none (no result: PAD4 inh, Fh CTSL1 inh, GSTO1 inh)
COc1ccc(C[N+]2=C(N)NC3=C(C)Cn4c(=O)n(-c5ccccc5)c(=O)n4C3C2)c(OC)c1 (stereo unspecified)	none (no result: PAD4 inh, Fh CTSL1 inh, GSTO1 inh)
O=C1CSc2ccc(C(=O)N3CCCC(C(=O)N4CCN(c5ccc(F)cc5)CC4)C3)cc2N1 (stereo unspecified)	none (no result: PAD4 inh, Fh CTSL1 inh, GSTO1 inh)
C[C@H](O)[C@@H]1CN2CCc3c([nH]c4c(-c5ccc6c(c5)OCO6)cccc34)[C@@H]2C[C@@H]1N(C)C(=S)NCCc1ccccc1	none (no result: PAD4 inh, Fh CTSL1 inh, GSTO1 inh)

Screens: PubChem, The Scripps Research Institute Molecular Screening Center
